Experimental data published in ChEMBL document CHEMBL3244342, “Haloacetamido analogues of 2-amino-2-deoxy-D-glucose and 2-amino-2-deoxy-D-galactose. Syntheses and effects on the Friend murine erythroleukemia” (J Med Chem, 1978).
Calls of active or inactive are those of the source. The rule behind the calls is not given here.

Tests used:
[1] = Toxicity in ip dosed BDF1 mouse assessed as animal killed administered as single dose; details: in vivo
[2] = Antiproliferative activity against DBA/2J mouse Friend erythroleukemia cells after 3 days by cell counter; format: functional, cell-based; details: Leukemia cell, 72 h
Procedure, shortened: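 Log-phase suspension cultures in DMEM with 10% fetal calf serum, penicillin/streptomycin, 37 °C, 10% CO2, seeded at 10^5 cells/mL. Continuous exposure to a range of concentrations for 3 days. Water-insoluble agents given in ethanol (final ≤0.125%). Cells counted by Coulter counter. IC50 is the concentration giving 50% inhibition of multiplication versus vehicle-treated controls.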

[3] = Inhibition of bis(acetyl)diaminopentane-induced cell differentiation in DBA/2J mouse Friend erythroleukemia cells assessed as proportion of hemoglobin containing cells at 1 mM after 3 days by benzidine peroxide staining (reference value: 82.2 +/- 2.4%); format: functional; details: Leukemia cell, 72 h
Leukemia cell [4] = assay: Antitumor activity against DBA/2J mouse Friend erythroleukemia cells allografted ip dosed DBA/2 mouse assessed as increase in host survival time administered on days 1, 2 and 3 after tumor transplantation; format: functional, organism-based
[5] = Inhibition of cell growth of DBA/2J mouse Friend erythroleukemia cells at 1 mM after 3 days in presence of bis(acetyl)diaminopentane; format: functional; details: Leukemia cell, 72 h
Procedure, shortened: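 Log-phase Friend erythroleukemia cells (DBA/2J origin) were seeded at 10⁵ cells/mL in DMEM plus 10% fetal calf serum at 37 °C under 10% CO₂. Analogue at 1 mM was combined with the inducer bis(acetyl)diaminopentane at 4.5 mM. After 3 days, cell numbers were counted with a Coulter counter to give percent cytostasis.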

Leukemia cell [6] = assay: Induction of cell differentiation in DBA/2J mouse Friend erythroleukemia cells assessed as proportion of hemoglobin containing cells at IC50 concentration for antiproliferative effect after 3 days by benzidine peroxide staining; format: functional, cell-based
Procedure, shortened: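 Exponentially growing cells seeded at 10^5 cells/mL in DMEM with 10% fetal calf serum at 37 °C and 10% CO2, incubated 3 days with the analogue. Ethanol vehicle final ≤0.125%. Hemoglobin-containing cells scored by benzidine peroxide stain. Controls received no drug or the inducer bis(acetyl)diaminopentane.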

[7] = Inhibition of cell growth of DBA/2J mouse Friend erythroleukemia cells at 0.4 mM after 3 days in presence of bis(acetyl)diaminopentane; format: functional; details: Leukemia cell, 72 h
Procedure, shortened: (§1)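 Exponentially growing cells seeded at 10^5 cells/mL, exposed for 3 days to 4.5 mM bis(acetyl)diaminopentane together with the analogue. Cell numbers counted by Coulter counter. Cytostasis expressed relative to untreated control cultures.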

[8] = Bis(acetyl)diaminopentane-induced cell differentiation in DBA/2J mouse Friend erythroleukemia cells assessed as proportion of hemoglobin containing cells at 0.4 mM after 3 days by benzidine peroxide staining (reference value: 82.2 +/- 2.4%); details: Leukemia cell, 72 h
[9] = Inhibition of cell growth of DBA/2J mouse Friend erythroleukemia cells at 4 uM after 3 days in presence of bis(acetyl)diaminopentane; format: functional; details: Leukemia cell, 72 h; procedure, shortened: as §1

| SMILES | LD50 [1] [µmol/kg] | IC50 [2] [µM] | inhibition at 1000 µM [3] [%] | Activity (Leukemia cell [4]) | inhibition at 1000 µM [5] [%] | Activity (Leukemia cell [6]) | inhibition at 400 µM [7] [%] | benzidine-positive cells % at 400 µM [8] [%] | inhibition at 4 µM [9] [%] |
| --- | --- | --- | --- | --- | --- | --- | --- | --- | --- |
| O=C(CF)N[C@@H]1[C@@H](O)[C@H](O)[C@@H](CO)O[C@H]1O | 180 | 1000 | 69.5 | inactive | 83 | inactive | – | – | – |
| CC(=O)OC[C@H]1O[C@@H](OC(C)=O)[C@H](NC(=O)CBr)[C@@H](OC(C)=O)[C@@H]1OC(C)=O | 210 | 3 | – | inactive | – | inactive | – | – | – |
| O=C(CBr)N[C@@H]1[C@@H](O)[C@@H](O)[C@@H](CO)O[C@H]1O | 1700 | – | – | inactive | – | – | – | – | – |
| NC(=O)CCl | – | 200 | – | inactive | – | – | – | – | – |
| CC(=O)OC[C@H]1O[C@@H](OC(C)=O)[C@H](NC(=O)CCl)[C@@H](OC(C)=O)[C@H]1OC(C)=O | 670 | 15 | – | inactive | – | inactive | – | – | – |
| CC(=O)OC[C@H]1O[C@@H](OC(C)=O)[C@H](NC(=O)CCl)[C@@H](OC(C)=O)[C@@H]1OC(C)=O | 940 | 8 | – | inactive | – | inactive | – | – | – |
| O=C(CCl)N[C@@H]1[C@@H](O)[C@H](O)[C@@H](CO)O[C@H]1O | 2000 | 400 | – | inactive | – | inactive | 83 | 24 | – |
| O=C(CBr)N[C@@H]1[C@@H](O)[C@H](O)[C@@H](CO)O[C@H]1O | > 2400 | – | – | inactive | – | – | – | – | – |
| CC(=O)OC[C@H]1O[C@@H](OC(C)=O)[C@H](NC(=O)CF)[C@@H](OC(C)=O)[C@H]1OC(C)=O | 980 | 60 | – | inactive | – | inactive | – | – | – |
| O=C(CCl)N[C@@H]1[C@@H](O)[C@@H](O)[C@@H](CO)O[C@H]1O | 1500 | – | – | inactive | – | – | – | – | – |
| CC(=O)N[C@H]1[C@H](OC(C)=O)O[C@H](COC(C)=O)[C@@H](OC(C)=O)[C@@H]1OC(C)=O | – | 400 | – | inactive | – | – | – | – | – |
| CC(=O)OC[C@H]1O[C@@H](OC(C)=O)[C@H](NC(=O)CBr)[C@@H](OC(C)=O)[C@H]1OC(C)=O | 220 | 4 | – | inactive | – | inactive | – | – | 83 |
| O=C(CF)N[C@@H]1[C@@H](O)[C@@H](O)[C@@H](CO)O[C@H]1O | 740 | – | – | inactive | – | – | – | – | – |
| O=C(O)CF [FLUOROACETATE] | 100 | – | – | inactive | – | – | – | – | – |
| CC(=O)OC[C@H]1O[C@@H](OC(C)=O)[C@H](NC(=O)CF)[C@@H](OC(C)=O)[C@@H]1OC(C)=O | 170 | 60 | – | inactive | – | inactive | – | – | – |
